High-throughput results: PubChem, several laboratories
PostGolgi yeast: growth inhibition of a yeast mutant, post-Golgi transport screen; post-Golgi transport phenotypic cell assay; inhibition, % at 10 µM; 0.9% of 98,000 active; AID 739;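 further: yeast cells grown in 1536-well plates; yeast grown about 18 h at 30C before absorbance read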
Ecoli tolC: E. coli tolC mutant growth inhibition; AID 573; growth inhibition, % at 10 µM (by protocol); E. coli BW25113 tolC mutant growth, OD615; 2.2% of 65,000 active;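 active means growth inhibition at or above a cutoff equal to the mean over every tested compound plus 3 SD, cut at about 60% in these data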;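 further: growth measured after 20 h incubation at 37 °C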
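Test system: E. coli BW25113 ΔtolC::kan bacteria; incubation: 37 °C, 20 h exposure; medium: LB broth supplemented with 50 µg/mL kanamycin; read-out basis: percent growth inhibition; signal: A615 absorbance measurement; compound: 10 µM final, single dose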
HePTP inhibitor: inhibitors of human HePTP phosphatase; recombinant HePTP phosphatase activity, OD absorbance; inhibition, % at 20 µM; 0.64% of 110,000 active; AID 521; in the data active means inhibition above about 50%
Target sequence (P35236 whole entry, looked up): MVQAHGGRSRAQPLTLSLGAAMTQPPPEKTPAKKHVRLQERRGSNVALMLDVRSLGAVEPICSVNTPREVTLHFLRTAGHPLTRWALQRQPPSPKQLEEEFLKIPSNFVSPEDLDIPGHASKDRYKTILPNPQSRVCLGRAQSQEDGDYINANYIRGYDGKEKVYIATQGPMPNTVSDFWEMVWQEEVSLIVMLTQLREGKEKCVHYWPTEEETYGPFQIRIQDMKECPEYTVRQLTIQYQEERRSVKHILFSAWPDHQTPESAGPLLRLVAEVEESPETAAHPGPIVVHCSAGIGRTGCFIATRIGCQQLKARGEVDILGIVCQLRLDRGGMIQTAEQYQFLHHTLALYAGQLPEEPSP
PostGolgi ctrl: yeast control strain growth, post-Golgi counter-screen. efflux-deficient yeast background strain, growth absorbance A615, 16 h. inhibition, % at 10 µM. 5% of 98,000 active. AID 738
Ecoli WT expand: growth inhibitors of E. coli BW25113 wild type. 0.15% of 98,000 active. OD600 absorbance. growth inhibition, % at 100 µM;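 active means growth inhibition above about 50% at one test dose, limit read from the data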;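 further: growth measured after 20 h incubation at 37 °C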
PLAP activator: activates human placental alkaline phosphatase; purified PLAP enzyme, luminescent substrate read-out; stronger effect = higher value; activation fold at 20 µM; 1.2% of 96,000 active; AID 696; in the data active means activation fold above about 2
A number is an active result; i = inactive; nt = no result given. Most compounds without a hit are left out; they make up all but 5.5% or so of the library. Unless noted, no stated cut-off is given here; in the data, active means inhibition above about 30%; inactive means the rest.

SMILES	PostGolgi yeast	Ecoli tolC	HePTP inhibitor	PostGolgi ctrl	Ecoli WT expand	PLAP activator
Cc1oc2cc(O)ccc2c(=O)c1Oc1ccc2ccccc2c1	i	nt	nt	i	i	i
COC(=O)c1cccc(-c2ccc(/C=C3\C(=O)N(c4cccc(C(=O)O)c4)N=C3C)o2)c1	nt	nt	101.9	nt	nt	nt
COc1ccc(-c2n[nH]c(=S)n2C2CCCCC2)cc1	i	i	i	i	i	2
CCCOc1ccccc1C1CC(=O)Nc2c1ccc1ccccc21 (stereo not given)	nt	nt	i	nt	nt	nt
CCC(=O)N(CCO)Cc1cc2ccc(C)c(C)c2[nH]c1=O	33	i	i	i	i	i
O=C(c1cnn2c1NC(c1ccco1)CC2C(F)(F)F)N1CCN(c2cccc(Cl)c2)CC1 (stereo not given)	i	i	i	65	i	i
COc1ccc(-c2c(C)nn(Cc3ccccc3)c2N)cc1	i	nt	nt	42	i	i
COc1ccccc1N(CC(=O)NC(C)(C)C)S(=O)(=O)c1ccccc1	nt	nt	105.9	nt	nt	nt
O=C(/C=C/c1cccc(C(F)(F)F)c1)Nc1ccc(Cl)cc1	nt	nt	i	nt	nt	nt
COc1cc(-c2nnc3ccc(C(F)(F)F)cn23)ccc1Oc1ccc([N+](=O)[O-])cc1	nt	nt	101.7	nt	nt	nt
CC(C)c1nc2oc3c(NCC4CCCO4)ncnc3c2c2c1COC(C)(C)C2 (stereo not given)	i	nt	i	35	i	i
CCC(Oc1ccccc1)C(=O)Nc1cccc2c1C(=O)c1ccccc1C2=O (stereo not given)	nt	nt	i	nt	nt	nt
N#C/C(=C/c1ccc(Sc2ccccc2)o1)C(=O)Nc1ccccc1	nt	nt	i	nt	nt	nt
c1ccc(Cn2nnc3c(N4CCCC4)ncnc32)cc1	i	i	i	i	i	i
FC(F)(F)c1ccccc1CN1CCN(C2CCCC2)CC1	nt	nt	i	nt	nt	nt
CC(=O)Oc1cccc(N2C(=O)CCC2=O)c1	nt	nt	i	nt	nt	nt
C/C(=N\N=C1\NC(=O)C(CC(=O)Nc2ccccc2C)S1)c1ccco1 (stereo not given)	nt	nt	i	nt	nt	nt
O=C(CNS(=O)(=O)c1ccccc1)N1CCN(c2ccccc2)CC1	i	i	i	34	i	i
CCn1c2ccccc2c2cc(CNC3CCCCC3)ccc21	nt	nt	i	nt	nt	nt
Clc1ccsc1-c1csc(-c2cccnc2)n1	81.4	nt	nt	85.1	i	i
COc1cc(NC(=O)c2ccccc2Br)ccc1NC(=O)c1cc2ccccc2o1	nt	nt	i	nt	nt	nt
Cc1ccc(C)c(NC(=O)c2ccc(OCC(C)C)cc2)c1	nt	nt	i	nt	nt	nt
O=C(NCCC1=CCCCC1)C(=O)NCc1ccccc1Cl	i	nt	nt	34	i	i
Cc1cc(C)n(CC(O)Cn2c3ccccc3c3ccccc32)c(=O)n1 (stereo not given)	i	i	i	i	i	i
COC(=O)C1=C(N)Oc2cc(C)n(CCc3ccccc3)c(=O)c2C1c1cccnc1 (stereo not given)	i	i	i	i	i	2
SMILES	PostGolgi yeast	Ecoli tolC	HePTP inhibitor	PostGolgi ctrl	Ecoli WT expand	PLAP activator
CC(C)CC(NC(=O)c1ccc(Cl)cc1)C(=O)OCC(=O)c1ccc2c(c1)NC(=O)CO2 (stereo not given)	i	nt	nt	32	i	i
c1ccc(-c2nnc(-c3ccccn3)nn2)nc1	nt	i	i	nt	nt	nt
OC(COc1ccc2ccccc2c1Br)Cn1cnc(-c2ccccc2)c1 (stereo not given)	i	nt	nt	52.6	i	i
CCOC(=O)CSc1nc(C2CC2)nc2ccccc12	i	i	i	38.9	i	i
CCC1C(=O)Nc2nc(-c3ccccc3)c(-c3ccccc3)n2N=C1C (stereo not given)	i	nt	nt	42.2	i	i
O=[N+]([O-])c1ccc2nc(SCc3ccccc3Cl)sc2c1	i	nt	nt	i	i	i
O=C(O)c1cc(-c2ccccc2)c(N2CCOCC2)s1	i	i	i	i	i	i
Cc1cc(Cl)c(S(=O)(=O)NC(C(=O)O)C(C)C)cc1OCC(=O)NC1CCCCC1 (stereo not given)	i	nt	nt	i	i	2
CCOc1cc(S(=O)(=O)Nc2cc(C)cc(C)c2)ccc1Cl	i	nt	nt	39	i	i
[N-]=[N+]=CC(=O)c1ccnc(C(=O)C=[N+]=[N-])c1	i	i	i	i	55	i
COc1cc(OC)cc(C(=O)N2c3ccc(F)cc3CCC2C)c1 (stereo not given)	i	i	i	31.5	i	i
CCC(=O)c1ccc(N2CCN(C(=O)c3ccc(Br)cc3)CC2)c(F)c1	62	i	i	i	i	i
CCCOc1ccccc1Cn1c(=O)oc2ccc(C)cc21	i	73	i	i	i	i
CCCCn1c(=O)[nH]c2ccccc21	i	i	i	i	i	i
O/N=C/c1cc(Br)cc(Br)c1OCc1ccccc1	i	nt	nt	58.1	i	i
CCc1nnc(NC(=O)CN2CCN(c3nc(-c4ccccc4)cs3)CC2)s1	i	i	i	42.0	i	2.1
CS(=O)(=O)N(Cc1ccccc1)c1ccc(C(=O)N2CCN(c3ccccc3)CC2)cc1	nt	nt	i	nt	nt	nt
C=CCn1c(SCn2nnc3ccccc3c2=O)nnc1C1CCCCC1	i	i	i	32	i	i
C=CCc1ccccc1OCC(=O)NN	nt	nt	i	nt	nt	nt
O=C(CCN1C(=O)/C(=C/c2cccc(Br)c2)SC1=S)NNC(=O)c1cccnc1	i	nt	nt	i	i	2.2
Fc1ccc2c(c1)C(c1ccc(N3CCOCC3)cc1)=NNC(c1cccs1)=N2	i	nt	nt	36	i	i
CSCSC1=C(C#N)C(c2ccc(Cl)cc2)C(C(C)=O)=C(C)N1 (stereo not given)	i	96	i	i	i	i
COc1ccc(/C=C2\SC(=S)N(C(C)C)C2=O)cc1	nt	nt	i	nt	nt	nt
COc1ccc(C/C(N)=N/OC(=O)c2ccc(Cl)cc2)cc1	nt	nt	i	nt	nt	nt
COc1ccc(C2=Nn3c(nnc3-c3ccco3)SC2)cc1	i	nt	nt	45	i	i
SMILES	PostGolgi yeast	Ecoli tolC	HePTP inhibitor	PostGolgi ctrl	Ecoli WT expand	PLAP activator
Cn1c(=O)c2c(nc(N3CCc4ccccc4C3)n2Cc2ccc(Br)cc2)n(C)c1=O	i	i	i	i	i	i
Cc1cc(C)c(OCCCCN2CCCCC2)c(Cl)c1	nt	nt	i	nt	nt	nt
CCNC(=O)CCCOc1ccc(Cl)cc1Cl	i	i	i	35.9	i	i
COc1ccc(-c2oc(NC(=O)CCl)c(C#N)c2-c2ccc(OC)cc2)cc1	i	nt	nt	50	i	i
CCN(CC)c1ccc2c(Cl)cc(=O)oc2c1	i	nt	nt	30	i	i
CCOC(=O)CSc1cc(CSc2ccccc2)nc(-c2ccccc2)n1	i	nt	nt	i	i	i
CCOC(=O)c1ccc(N2C(=O)C3C(c4ccc(C)cc4)OC4(C(=O)c5ccccc5C4=O)C3C2=O)cc1 (stereo not given)	nt	nt	i	nt	nt	nt
O=C(Cn1cnc2c(nnn2Cc2ccccc2)c1=O)c1ccccc1	i	i	i	i	i	nt
CCOc1cc(/C=C(/C#N)c2nc3ccccc3[nH]2)ccc1OCc1ccc(C(=O)O)o1	i	nt	nt	i	i	i
CCOC(=O)c1cn(CC)c2cc(N3CCOCC3)c(F)cc2c1=O	i	100	i	i	i	nt
CCc1ccc(NC(=O)C(C)Oc2ccc(OC)cc2)cc1 (stereo not given)	nt	nt	i	nt	nt	nt
COCCCNC(=O)c1ccc2c(c1)OCO2	i	i	i	i	i	i
